# Assay outcomes from PubChem.
# Cl transport mod – KCC2 cotransporter modulators, thallium flux, primary screen, cell-based, HEK293 KCC2, FluoZin-2 fluorescence, MLSMR. Solute carrier family 12 member 5 (Homo sapiens), Q9H2X9. KCC2 cells, thallium flux FluoZin-2 fluorescence. B-score of Tl+ flux slope (higher = more flux/activation; lower = inhibition) at 10 µM. 190,000 compounds, 2.2% hits;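 active = thallium flux slope and its plate-corrected score both differing from the plate sample mean at a set confidence after two filtering rounds, in either direction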;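 note: slope of fluorescence scaled to starting intensity during 10 to 20 s after thallium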
# Yeast growth inh – growth inhibitors of yeast BB579 in restrictive medium, primary screen, yeast lifespan-shortening project, S. cerevisiae; OD615, 48 h; inhibition, % at 10 µM; 140,000 compounds, 0.51% hits; AID 804, 2007;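 active = inhibition above a set limit, 3 SD over the mean compound inhibition, cut at about 44% in these data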
#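 Assay system: S. cerevisiae DeaD strain BB579 yeast. Medium: CSMM-D restrictive synthetic medium containing dextrose (glucose). Times: 4 h cell preincubation, 48 h compound exposure, 30 °C humidified. Signal: OD615 turbidity measurement. Benchmarks: positive control amphotericin B 10 µg/mL.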
# RAM network inh – inhibitors of the yeast RAM network, primary screen, dse1pr::URA3 reporter, 5-FOA selection; S. cerevisiae dse1pr::URA3 reporter, 5-FOA growth OD615, 2 d; analog-sensitive cbk1-as2 kinase mutant strain; inhibition, % at 50 µM; 190,000 compounds, 1.8% hits;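 active = inhibition above a set limit, 3 SD over mean compound inhibition, cut at about 8.4% in these data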;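 note: 0% = DMSO-only wells with no growth and 100% = 10 µM 1-NA-PP1 full growth; inhibition rescues growth on 5-FOA so higher OD means more RAM inhibition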
# Yeast life ext – compounds extending yeast replicative lifespan, primary screen, S. cerevisiae, OD615. S. cerevisiae growth with nicotinamide; deaD strain in restrictive glucose medium. inhibition of the nicotinamide effect, % at 10 µM. 130,000 compounds, 0.68% hits;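 active = inhibition above a set limit, placed 3 SD over the median of all compounds, cut at about 26% in these data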;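 note: 0% = nicotinamide-treated wells and 100% = cells grown without nicotinamide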
#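 assay system = DeaD-strain S. cerevisiae | measured by = absorbance at 615 nm | probe or stimulus = nicotinamide 1.5 mM | buffer or medium = CSMM-D glucose medium, restrictive | times = 48 h at 30 °C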
# WT yeast gro inh – growth inhibition of WT strain, primary screen, mitochondrial fusion inhibitor project, WT and mutant strains, chemical genetic; mitochondrial fusion phenotypic screen; inhibition, % at 10 µM; 190,000 compounds, 2.1% hits; in the data active = inhibition above about 58%; tested in S. cerevisiae
# An asterisk follows results filed as active; . = not tested or not shown. Rows were chosen to be rich in hits. Some 5.5% of all compounds tested hit in one or more screens of this group.
SMILES,Cl transport mod,Yeast growth inh,RAM network inh,Yeast life ext,WT yeast gro inh
O=S(=O)(Nc1ccccc1N1CCCCC1)c1ccc(Cl)s1,12*,-40,1,3,21
CCOc1ccc(-n2c(=O)c3sccc3n(CC(=O)Nc3cccc(OC)c3)c2=O)cc1,-0.73,.,4,.,-4
CCOc1ccc(C2SCC(=O)N2c2c(C)n(C)n(-c3ccccc3)c2=O)cc1 (configuration not stated),.,-41,2,-3,18
c1ccc(C2=NNC(=NCc3ccc4c(c3)OCO4)SC2)cc1,0.4,-31,9.0*,-3,-10
COC(=O)c1ccc(CSc2nc3ccc(S(=O)(=O)N4CCOCC4)cc3[nH]2)cc1,-0.62,-30,2,-2,-22
CC(=O)NC1=NN(C(C)=O)C(C)(CS(=O)(=O)c2ccc3ccccc3c2)S1 (configuration not stated),0.44,-6,2,.,-10
CCOc1ccc(C2=C(C=Nc3c(C)n(C)n(-c4ccccc4)c3=O)C(c3ccc(F)cc3)c3ccccc3O2)cc1 (configuration not stated),0.13,-49,8.5*,-3,17
CN1CCN(/N=C/c2nc(-c3ccccc3)n3ccccc23)CC1,0.052,-21,1,-2,-7
O=C1Nc2ccc(F)cc2C12Nc1ccccc1-c1nnc(SCc3ccccc3)nc1O2 (configuration not stated),.,-27,1,-5,13
Cc1cc(N/N=C/c2ccc(O)c(C)c2O)nc(-c2ccccc2O)n1,-0.79,-32,0,-8,76*
CN(C)/C=N/N(C)c1ncccc1[N+](=O)[O-],-0.032,.,.,.,.
COc1ccc(C2C(C#N)=C(SC)NC3=C2C(=O)CC(C)(C)C3)cc1 (configuration not stated),-1.6,-23,3,2,79*
COc1cc(NC(=O)c2cccc(C)c2)c(Cl)cc1[N+](=O)[O-],0.17,-49,8,4,1
Cc1cc(C)c(S(C)(=O)=O)c(Oc2ccccc2C)n1,0.47,-32,0,-24,-8
O=c1[nH]ncc(N2CCCC2)c1Cl,-0.0048,.,1,.,1
O=C(Nc1cc(C(F)(F)F)ccc1Cl)C(Sc1cccc[n+]1[O-])c1ccccc1 (configuration not stated),1.7,93*,-1,-8,24
Brc1ccc(-c2ccc(/C=N/Nc3nc4ccccc4[nH]3)o2)cc1,-0.18,2,3,-6,81
COc1ccc(CNCC(O)(c2ccccc2)c2ccc(Cl)cc2)cc1 (configuration not stated),-0.11,-52,1,-11,-7
N#CCCn1cc(/C=N/NC(=O)c2ccncc2)c(-c2ccc(F)cc2)n1,-0.77,-4,-1,1,-32
COC(=O)c1cccc(NC(=S)Nc2cc(Cl)ccc2OC)c1,2,.,0,.,19
COc1ccc(C(C)=O)cc1COc1ccc([N+](=O)[O-])c(C)c1,-0.06,.,8.6*,.,-8
CN(Cc1nc2ccccc2c(=O)[nH]1)Cc1nc2ccsc2c(=O)[nH]1,-0.091,.,0,.,-20
COc1cccc(/C=C(/C(=O)OCC(N)=O)c2ccccc2)c1,-0.02,.,0,.,1
Cc1ccc(NC(=O)C2CC(=O)N/C(=N/N=C/c3ccco3)S2)cc1C (configuration not stated),-0.92,-24,6,-1,11
CCOC(=O)Cn1c(=NC(=O)c2ccc([N+](=O)[O-])s2)sc2ccccc21,0.49,-39,6,5,65*
SMILES,Cl transport mod,Yeast growth inh,RAM network inh,Yeast life ext,WT yeast gro inh
COc1ccc(/C=C/C(=O)c2oc3ccc(F)cc3c2C)cc1,1.5,-41,11*,5,0
O=C(Nc1cccnc1)C1CCC(CNS(=O)(=O)c2cccc3nsnc23)CC1 (configuration not stated),0.039,.,.,.,.
Cn1c(O)c(N=NC(=N)N)c2ccccc21,-0.01,.,.,.,.
COc1cccc(CNC(=O)Cc2ccc(-n3c(=O)[nH]c4ccccc4c3=O)cc2)c1,-0.94,-28,9.0*,5,-9
Clc1cccc(-c2ccc(C=Nc3ccc(N4CCOCC4)cc3)o2)c1,1,-55,3,-4,-4
CN(C)c1ccc(C(CNS(=O)(=O)c2ccc(F)c(F)c2)c2c[nH]c3ccccc23)cc1 (configuration not stated),-0.072,-44,1,2,74*
COc1ccc(C(C)(C)C)cc1NC(=O)c1cc(S(=O)(=O)N(C)C)ccc1N1CCCC1,-0.62,-22,4,3,-10
FC(F)(F)c1ccc(CSc2nccn2-c2ccccc2)cc1,0.0017,-25,0,0,63*
COc1ccc(CCn2c(C(C)C)nc3c(c(=O)c4ccccc4n3C)c2=O)cc1,-4.3*,-34,8.9*,27*,-7
COC(=O)c1sccc1-c1ccc(C(=O)Nc2cccc(Cl)c2)o1,0.017,-44,9.8*,-10,19
N#CCCn1nc(-c2ccc(Br)cc2)cc1Nc1ccccc1NC(=O)C(F)(F)F,-0.6,-38,10*,2,39
CCOc1ccc(-n2c(N)c(-c3nc4ccccc4n3C)c3nc4ccccc4nc32)cc1,0,-15,0,-2,22
O=C(Cc1c(O)c2ccccc2[nH]c1=O)NCc1ccccc1F,0.18,-15,3,-16,60*
COC(=O)CC/C(=N/Nc1ccc(Cl)c(Cl)c1)C(=O)OC,-0.43,.,1,.,-4
O=C(COc1ccc(Cl)cc1Cl)OCC(=O)N1CCCc2ccccc21,0.0016,-15,8,0,52
S=C(Nc1cccc(Br)c1)c1ccccc1,3.7*,-16,-1,-6,44
COc1ccc(-c2csc(/C(C#N)=C\c3ccc(O)c([N+](=O)[O-])c3)n2)cc1OC,-1.3,.,.,.,.
Clc1ccc(COn2c(-c3ccc(Cl)cc3)nc3ccccc32)cc1,0.086,-48,9.1*,-19,-7
O=C(NC(=S)Nc1ccccc1N1CCOCC1)c1ccco1,18*,-13,2,1,8
CC(Cc1cccs1)NC(=O)Nc1cccc(Cl)c1 (configuration not stated),-0.62,-74,3,-9,13
COc1ccccc1NC(=S)NNC(=O)c1cc(C)nn1C,0.27,-16,2,0,14
O=C(c1cc(C2CC2)nc2ccccc12)N1N=C(C(F)F)CC1(O)C(F)F (configuration not stated),-0.025,-26,0,.,-4
CCN(CC)C(=O)Cn1cc(C(=O)C(=O)N2CC=C(c3ccccc3)CC2)c2ccccc21,-1.2,.,2,.,-9
Oc1ccc(-c2nc3c4c(ncn3n2)-c2ccccc2CC42CCCC2)cc1,0.035,-48,8,2,96*
Clc1ccc2[nH]c3c(c2c1)CCc1cn[nH]c1-3,-0.72,100*,1,-29,25
Cc1cccc(NC(=O)CC2SC(=O)N(c3ccccc3)C2=O)c1 (configuration not stated),-0.36,50*,1,14,2
